No end group written: not given here.
What was measured:
[1] = test system: E. coli; assay: Viable count analysis; assay type: cell-based, Escherichia coli; details: GGL27 1 µM, 1 hour at 37°C, normal human citrated plasma; Fig. 3h
Outline: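 Mid-exponential E. coli grown in Todd-Hewitt broth and washed. 2 x 10^8 cfu/ml incubated 60 min at 37°C with test peptide in 100% human citrated plasma, or in plasma pretreated 3 h with IdeS (0.2 µg/µl) to remove IgG. Serial dilutions plated on TH agar overnight at 37°C; cfu counted and expressed as % survival, mean ± SD.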

[2] = test system: bacteria; details: buffer with physiological salt content or plasma; ref [7]; cited from earlier work
[3] = test system: intrinsic pathway of coagulation; assay: aPTT clotting assay in crocodile plasma; assay type: biochemical, crocodile (Crocodylus siamensis); details: peptide 50 µM in citrated crocodile plasma; n=3; Fig. 4b; words
[4] = test system: intrinsic pathway of coagulation; assay: aPTT clotting assay in turkey plasma; assay type: biochemical; details: peptide 50 µM in citrated turkey plasma; n=3; Fig. 4c; words

Substance: GGLIKTKRKRKKQRVKIAYEEIFVKNM [GGL27]
- killing of E. coli [1]: ~100%

Substance: LL-37: antibacterial peptide (LLGDFFRKSKEKIGKEFKRIVQRIKDFLRNLVPRTES; Antibacterial peptide LL-37; UniProt P49913 134-170, looked up)
- killing activity in physiological salt or plasma [2]: lose their killing activity

Substance: RGIIKIKRKRKKQPEKMVRDEIIIERI [American alligator]
- aPTT clotting time [3]: clotting times were prolonged

Substance: RRLIRIKKKKKQSLKTVGEEIIRGRIQ [Common turkey]
- aPTT clotting time [4]: shortened clotting time

From article PMC5955456 (Virulence, 2018)
